Laboratory results published in ChEMBL document CHEMBL1143162, “Synthesis and pharmacological evaluation of pyrazoline derivatives as new anti-inflammatory and analgesic agents” (Bioorg Med Chem Lett, 2008).

Assays:
Rattus norvegicus [1] = assay: Antiinflammatory activity against carrageenan-induced hind paw edema in rat at 41 umol/kg, po after 3 hrs relative to flurbiprophen; format: functional
Procedure, shortened: (§1)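 Given orally to rats at a dose equimolar to 10 mg/kg (41 µmol/kg) of the reference drug. Paw-oedema % inhibition was calculated at both 3 h and 4 h after dosing.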

Rattus norvegicus [2] = assay: Antiinflammatory activity against carrageenan-induced hind paw edema in rat at 41 umol/kg, po after 4 hrs relative to flurbiprophen; format: functional; procedure, shortened: as §1
Mus musculus [3] = assay: Analgesic activity in mouse at 41 umol/kg, po by tail immersion method relative to flurbiprophen; format: functional
Procedure, shortened: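 Tail-immersion test in mice, oral dose of 41 µmol/kg. Tail reaction time (s) was read before dosing (0 h) and 4 h after dosing. % inhibition was calculated relative to each animal's pre-treatment value. n = 6, compared by paired Student's t test.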

Mus musculus [4] = assay: Ulcerogenic effect in mouse at 123 umol/kg, po relative to flurbiprophen; format: toxicity, organism-based; conditions: in vivo
Procedure, shortened: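 Acute ulcerogenic test with oral dosing at an amount equimolar to 30 mg/kg flurbiprofen. Gastric damage is scored as a severity index, given as mean ± SEM (n = 6). Comparison is against the standard by ANOVA with Dunnett's multiple comparison test.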

Gastric mucosa = assay: Inhibition of lipid peroxidation in mouse gastric mucosa tissue assessed as malondialdehyde level per 100 mg tissue relative to flurbiprophen; format: functional, tissue-based
Procedure, shortened: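 Animals receive the oral dose used in the ulcerogenic study, equimolar to 30 mg/kg flurbiprofen. Lipid peroxidation in the tissue is read as MDA content in nmol per 100 mg tissue, given as mean ± SEM (n = 6). Comparison is against the standard by ANOVA with Dunnett's test.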

Liver = assay: Hepatotoxicity in rat assessed as hepatocyte necrosis; format: toxicity, tissue-based; conditions: hepatocytes

SMILES	Activity (Rattus norvegicus [1])	Activity (Rattus norvegicus [2])	Activity (Mus musculus [3])	UI (Mus musculus [4])	Activity (Gastric mucosa)	Activity (Liver)
COc1ccc(C2CC(c3ccc(-c4ccccc4)cc3)=NN2)cc1OC (stereo not drawn)	35.08%	40.35%	–	–	–	–
CC(C(=O)O)c1ccc(-c2ccccc2)c(F)c1 (stereo not drawn) [FLURBIPROFEN]	73.68%	80.69%	69.5%	1.666	7.51 nmol	–
COc1cc(OC)c(C2CC(c3ccc(-c4ccccc4)cc3)=NN2)c(OC)c1 (stereo not drawn)	80.7%	82.45%	28.6%	0.833	5.58 nmol	–
c1ccc(-c2ccc(C3=NNC(c4ccccc4)C3)cc2)cc1 (stereo not drawn)	35.08%	38.6%	–	–	–	–
Cc1ccc(C2CC(c3ccc(-c4ccccc4)cc3)=NN2C(=O)c2ccccc2)cc1 (stereo not drawn)	29.82%	31.57%	–	–	–	–
Clc1ccccc1C1CC(c2ccc(-c3ccccc3)cc2)=NN1 (stereo not drawn)	31.57%	31.57%	–	–	–	–
COc1ccc(C2CC(c3ccc(-c4ccccc4)cc3)=NN2C(=O)c2ccccc2)cc1 (stereo not drawn)	40.34%	47.36%	–	–	–	–
Clc1ccc(C2CC(c3ccc(-c4ccccc4)cc3)=NN2)cc1 (stereo not drawn)	22.8%	28.06%	–	–	–	–
O=C(c1ccccc1)N1N=C(c2ccc(-c3ccccc3)cc2)CC1c1ccccc1Cl (stereo not drawn)	31.57%	38.59%	–	–	–	–
COc1ccc(C2CC(c3ccc(-c4ccccc4)cc3)=NN2)cc1 (stereo not drawn)	35.08%	36.83%	–	–	–	–
O=C(c1ccccc1)N1N=C(c2ccc(-c3ccccc3)cc2)CC1c1ccccc1 (stereo not drawn)	28.06%	33.32%	–	–	–	–
COc1cc(OC)c(C2CC(c3ccc(-c4ccccc4)cc3)=NN2C(=O)c2ccccc2)c(OC)c1 (stereo not drawn)	73.68%	75.38%	43.2%	0.583	5.18 nmol	Non-toxic
COc1ccc(C2CC(c3ccc(-c4ccccc4)cc3)=NN2C(=O)c2ccccc2)cc1OC (stereo not drawn)	28.06%	35.08%	–	–	–	–
Cc1ccc(C2CC(c3ccc(-c4ccccc4)cc3)=NN2)cc1 (stereo not drawn)	73.69%	82.45%	72.9%	0.5	5.04 nmol	Non-toxic
CN(C)c1ccc(C2CC(c3ccc(-c4ccccc4)cc3)=NN2)cc1 (stereo not drawn)	33.33%	36.84%	–	–	–	–
O=C(c1ccccc1)N1N=C(c2ccc(-c3ccccc3)cc2)CC1c1ccc(Cl)cc1 (stereo not drawn)	35.08%	42.1%	–	–	–	–
CN(C)c1ccc(C2CC(c3ccc(-c4ccccc4)cc3)=NN2C(=O)c2ccccc2)cc1 (stereo not drawn)	33.32%	35.08%	–	–	–	–
